Bioassay records from PubChem BioAssay.
In the library only some 4.9% were active in any assay of this set; here they are far more common.
APP 5'UTR act: APP 5'UTR luciferase reporter activation | SH-SY5Y APP 5'UTR luciferase reporter, luminescence; zero percent = DMSO vehicle wells | activation, % at 2 µM | 1% of 190,000 active | AID 1276;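 active = activation above a set limit, based on mean plus 3 SD of controls, cut at about 140% in these data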
NF-kB expr up: raises NF-kB expression in human neuronal cells. NF-kB reporter expression; active compounds read high. fold change at 12.5 µM. 1.6% of 190,000 active; in the data active = fold change above about 3.3
STAT1 act: increases IFN-gamma driven STAT1 reporter signal. NIH 3T3 STAT1-luciferase reporter, luminescence; 100% = IFN-gamma alone, no compound. activation (% of control), % at 5.5 µM. 2.6% of 200,000 active. AID 932;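 active = activation above the screen-wide mean activation plus 3 SD, cut at about 130% in these data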;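 also: raw ratio to IFN-gamma control signal so 100% means no change and 0% no light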
STAT3 blocker: inhibitors of IL-6 induced STAT3 signaling | U3A cells, IL-6 STAT3-luciferase reporter, luminescence; host cell line lacks STAT1 | inhibition, % at 5.5 µM | 0.89% of 190,000 active;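 active = inhibition above the mean inhibition across all screened compounds plus 3 SD, cut at about 44% in these data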;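 also: 0% = DMSO only wells and 100% = 100 µM nifuroxazide control wells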
STAT3 act: STAT3 signaling activation | U3A cells, IL-6 STAT3-luciferase reporter, luminescence; 100% = signal with IL-6 EC80 alone | activation (% of control), % at 5.6 µM | 0.91% of 190,000 active | AID 871;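 active = activation above the screen-wide mean of compound activation plus 3 SD, cut at about 130% in these data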;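 also: 0% = background luminescence of wells with medium and substrate only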
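Test system: Human STAT1-deficient U3A cells with stable STAT3-luciferase reporter | Also added: Interleukin-6, 33 ng/mL | Timing: Compound pre-incubation 1 h before IL-6, then 6 h stimulation at 37 °C | Technique: Luciferase reporter luminescence | Read-out: Percent of IL-6-only median luminescence | Benchmarks: IL-6-only wells as 100% reference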
STAT1 inh: inhibitors of IFN-gamma induced STAT1 signaling; inhibition, % at 5.5 µM; NIH 3T3 STAT1-luciferase reporter, luminescence; 0.35% of 200,000 active;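 active = inhibition above a set limit, the mean inhibition across all tested compounds plus 3 SD, cut at about 34% in these data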;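 also: 0% = IFN-gamma with DMSO and 100% = IFN-gamma with 300 µM nifuroxazide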
STAT1 activ conf: STAT1 activation, confirmation assay; shares compounds with STAT1 act; NIH 3T3 STAT1-luciferase reporter, IFN-gamma potentiation, luminescence; 100% = IFN-gamma EC80 alone, no compound; activation (% of control), % at 5.7 µM; 97% of 1,200 active; AID 1262;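 active = activation above a set limit carried over from the earlier primary STAT1 screen, cut at about 140% in these data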;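 also: simple ratio to median IFN-gamma plus DMSO wells so 0% means no light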
NFkB act: activates NF-kappaB, counter-screen to STAT1 activators; HEK293T NF-kB luciferase reporter, TNF-alpha stimulated, luminescence; 100% = TNF-alpha with vehicle only; 43% of 1,200 active; activation (% of control), % at 5.7 µM; AID 1306; shares compounds with STAT1 act;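 active = activation above the mean of solvent-only control wells plus 3 SD, set per campaign, cut at about 130% in these data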;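 also: TNF-alpha given at a submaximal dose yielding about 80% of full reporter signal; values are well signal over median control so 100% means no change and 0% no light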
STAT3 act STAT1c: human STAT3 activation in STAT1 activator counter-screen; 46% of 1,200 active; shares compounds with STAT1 act; activation (% of control), % at 5.7 µM; AID 1316; U3A cells STAT3-luciferase reporter, IL-6, luminescence; cells lack STAT1; 100 = IL-6 alone, no compound effect;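 active = activation above the solvent-only control well mean plus 3 SD, set per plate batch, cut at about 110% in these data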;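 also: 0% = no luminescence and 100% = median IL-6 plus DMSO wells; higher means more STAT3 reporter activation so hits are non-selective activators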
* marks the source's active call; other numbers are inactive results; / = not tested or not shown.

SMILES	APP 5'UTR act	NF-kB expr up	STAT1 act	STAT3 blocker	STAT3 act	STAT1 inh	STAT1 activ conf	NFkB act	STAT3 act STAT1c
Cc1ccc2c(c1)C(=NC1CCCCC1)c1cc3ccccc3nc1-2	178*	5.3*	192*	-20	119	-102	208*	125	150*
Cc1ccc(-c2nn(-c3ccccc3)cc2NC(=O)CCl)cc1	-20	0.99	108	10	96	-12	/	/	/
Cc1cccc(NC(=O)CSc2nnnn2-c2ccc3c(c2)OCCO3)n1	-19	1.1	97	-5	108	1	/	/	/
CCOc1ccc(NC(=S)NC(C)c2cccs2)cc1 (centres undefined)	2	1.2	110	28	78	-12	/	/	/
CCOC(=O)c1sc2nc(NC(=O)C(C)(C)C)sc2c1C	126	0.9	157*	9	97	-63	202*	134*	102
COc1ccc(-c2csc(Nc3ncccc3C)n2)cc1	154*	12*	185*	-1	104	-89	253*	143*	106
C=CCNc1oc(/C=C/c2ccccc2)nc1C#N	174*	7.2*	155*	-1	111	-61	197*	144*	114*
Oc1c(C2=NCCNC(C(F)(F)F)=C2)ccc2ccccc12	133	6*	199*	4	104	-111	222*	147*	114*
COc1ccc2c(c1)oc(=O)c1cc(OC)ccc12	83	2.4	153*	/	/	-60	152*	124	103
O=C(Nc1ccc(N2CCCCC2)cc1)c1ccc(F)cc1	113	2.5	162*	39	69	-68	216*	130	102
COc1c(C(=O)NCCSC(C)(C)C)ccc2ccccc12	19	1.6	93	-5	102	8	/	/	/
COc1ccc(-n2c(=O)c3ccccc3n(Cc3cccc(C)c3)c2=O)cc1OC	-8	1.1	101	1	100	-2	/	/	/
CC1Cc2ccccc2N1C(=O)/C=C/c1cccc(F)c1 (centres undefined)	189*	6.3*	158*	6	99	-62	202*	141*	106
NS(=O)(=O)c1ccc(N/C=C\C(=O)c2cccc3ccccc23)cc1	/	1	102	4	97	-3	/	/	/
O=C(NC1=NCCS1)c1ccc(-c2ccc(Cl)cc2)o1	119	4.6*	156*	22	84	-61	187*	126	94
O=C(CCc1nnc(CCCc2ccccc2)o1)N1CCCCCC1	76	2.3	153*	-2	105	-61	142*	122	107
C/C(=N\NC(=O)c1nn(C)c(C)c1Br)c1ccc(NC(=O)c2ccoc2C)cc1	57	1.2	179*	28	81	-87	119	115	89
COc1ccc(NC(=O)/C(Cl)=C(/Cl)S(=O)Cc2ccccc2Cl)cn1 (centres undefined)	-94	0.31	346*	18	87	-268	292*	65	133*
O=c1n(Cc2ccccc2F)c2ccccc2n1Cc1ccccc1F	5	0.85	91	-6	106	10	/	/	/
Fc1ccc(CNC(=S)NC2CCCCCC2)cc1	23	1.2	96	6	103	4	/	/	/
CC(=O)c1cnc2cc(-c3ccccc3)nn2c1C	16	2.9	170*	19	86	-77	195*	131	109
c1ccc(-c2csc(Nc3ncccn3)n2)cc1	163*	2.8	157*	3	99	-64	240*	113	95
CCCCOC(=O)Nc1nc2ccccc2s1	12	5.4*	153*	28	79	-58	213*	133	105
Cc1ccc(-c2cc(N)n(-c3ccc(F)cc3)n2)cc1	70	2.9	155*	8	97	-64	142*	113	97
O=C(O)CN1C(=O)/C(=C/c2ccc(SCc3ccccc3)o2)SC1=S	16	0.92	95	-6	108	3	/	/	/
SMILES	APP 5'UTR act	NF-kB expr up	STAT1 act	STAT3 blocker	STAT3 act	STAT1 inh	STAT1 activ conf	NFkB act	STAT3 act STAT1c
CC1=CN2C(=N)/C(=C/c3ccco3)C(=O)N=C2S1	136*	7.7*	206*	-20	118	-118	310*	167*	120*
CCOC(=O)N1CCN(C(=S)NC(=O)c2ccc(Br)cc2)CC1	28	0.96	96	-14	118	3	/	/	/
Cc1cc(C)n2cc(COc3ccc4ccccc4c3)nc2n1	146*	8*	176*	15	90	-86	214*	127	117*
Cc1ccc2nc(C(Cl)(Cl)Cl)nc(N/N=C/c3ccncc3)c2c1	-1	1.1	96	15	95	2	/	/	/
O=C(Nc1ccccc1C(F)(F)F)c1cc2ncc(CCCl)cn2n1	-4	1.5	96	-1	102	4	/	/	/
CCOC(=O)c1n[nH]c2ccccc12	10	1.2	107	16	90	-10	/	/	/
Cc1ccc2nsnc2c1NC(=O)COc1ccccc1F	2	1.3	109	10	98	-11	/	/	/
O=C(COC(=O)CCc1ccccc1)Nc1cc(S(=O)(=O)N2CCOCC2)ccc1N1CCCC1	10	1.1	98	2	100	0	/	/	/
Clc1ccc(-n2ncc3c(N4CCCC4)ncnc32)cc1	161*	0.74	184*	12	89	-95	207*	84	87
COCCn1c(C)cc(C(=O)CSc2nc3ccccc3o2)c1C	177*	1.8	158*	33	74	-63	215*	121	107
O=C(Nc1nccs1)c1ccc2nccnc2c1	13	0.62	120	15	94	-22	/	/	/
Cc1nc(CSc2ccc(Cl)cc2)cc(NCc2ccccc2)n1	4	1.2	98	4	103	2	/	/	/
COc1ccc(N(C(=O)CCl)C(C)(C(=O)Nc2c(C)cccc2C)c2ccccn2)cc1 (centres undefined)	-3	1.1	102	2	102	-3	/	/	/
Clc1ccc(-c2cn3c(n2)-c2ccccc2C3)cc1Cl	166*	9.7*	196*	-24	115	-105	258*	134*	135*
Cc1ccc2nc(-c3ccc(SCC(=O)Nc4nnc(C)s4)nc3)[nH]c2c1	93	2.3	124	-2	100	-26	/	/	/
